Bioassay records (PubChem)
An excerpt weighted towards active compounds, which were near 2.1% of everything screened.
SF1 activator: SF-1 (human) activation; Q13285; activation, % at 10 µM; AID 522; 65,000 compounds, 1.9% hits; CHO-K1 Gal4-SF-1 LBD luciferase reporter; % increase over DMSO SF-1-specific signal;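 active = activation above the mean activation of all tested compounds plus 3 SD, cut at about 50% in these data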
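Compound – one dose, 10 µM compound, 1% DMSO · Test system – transient Gal4-SF-1 LBD reporter, CHO-K1 · Input – 4,000 cells in each well · Read-out basis – percent activation relative to DMSO median and mock-transfected background · Replicates – single measurement per compound · Technique – steady-glow luciferase luminescence, read after 15 min reagent incubation · Timing – 20 h compound treatment, 37 °C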
TNAP act mid DEA: activators of human TNAP at intermediate phosphate acceptor. P05186. purified TNAP, CDP-star luminescence, 100 mM DEA, 30 min; hits give high values; scale: 0 levamisole-inhibited, 1 vehicle-only enzyme. activation factor at 20 µM. 64,000 tested, under 10 active;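 active = activation factor of at least 2 at 20 µM, relative to controls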
E coli RNAP: inhibitors of Escherichia coli RNA polymerase; P0A8V2; inhibition, %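 (tested at 10 µM)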; 62,000 compounds, 0.2% hits; E. coli RNA polymerase, fluorescence transcription assay; in the data active = inhibition above about 20%;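 note: 0% = enzyme without compound and 100% = no enzyme blank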
MT1-MMP txn act: MT1-MMP promoter transcription activation; HT1080 MT1-MMP promoter luciferase reporter, luminescence, overnight; hits give high values; activation factor at 10 µM; 86,000 compounds, 0.16% hits;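 active = activation factor of at least 2 for MT1-MMP transcription at 10 µM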
RORA act: activates the human nuclear receptor RORA; 65,000 compounds, 1.5% hits; CHO-K1 Gal4-RORA LBD luciferase reporter, luminescence; percent increase over mock-subtracted basal signal; AID 560; activation, % at 10 µM;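 active = activation above the mean of all tested compounds plus 3 SD, cut at about 49% in these data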;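 note: 0% = DMSO-treated RORA cells and 100% = added signal equal to DMSO minus mock-transfected cells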
Target sequence (P35398 whole entry, looked up, the tested form may be a part): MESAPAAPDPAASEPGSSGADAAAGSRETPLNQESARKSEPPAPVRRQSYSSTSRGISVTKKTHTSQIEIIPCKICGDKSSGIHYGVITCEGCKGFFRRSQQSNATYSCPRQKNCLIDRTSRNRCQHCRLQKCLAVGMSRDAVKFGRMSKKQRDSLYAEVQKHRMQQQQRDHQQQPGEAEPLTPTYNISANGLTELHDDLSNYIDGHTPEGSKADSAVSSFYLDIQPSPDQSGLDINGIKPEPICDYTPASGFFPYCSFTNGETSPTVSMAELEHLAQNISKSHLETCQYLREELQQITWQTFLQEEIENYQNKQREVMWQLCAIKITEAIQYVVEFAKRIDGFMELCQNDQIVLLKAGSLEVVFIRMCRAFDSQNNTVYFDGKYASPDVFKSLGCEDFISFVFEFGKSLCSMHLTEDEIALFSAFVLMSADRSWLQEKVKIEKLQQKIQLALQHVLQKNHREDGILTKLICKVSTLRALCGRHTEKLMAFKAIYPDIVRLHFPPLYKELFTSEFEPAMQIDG
An asterisk follows results filed as active.

What do the screens show for `CCC1=C2CC[C@H]3C(=O)N(CC(=O)OC)C(=O)[C@H]3[C@H]2[C@@]2(C)C(=O)N(Cc3ccccc3)C(=O)N2C1=O`?
MT1-MMP txn act: 1.2

How did c1ccc(-c2noc(C34CC5CC(CC(C5)C3)C4)n2)nc1 do in these assays?
SF1 activator: 86*; TNAP act mid DEA: 0.9; E coli RNAP: 16; MT1-MMP txn act: 1.4; RORA act: 42

How did Cc1occc1C(=O)Nc1ccc2ccccc2c1 do in these assays?
SF1 activator: 48; TNAP act mid DEA: 0.9; E coli RNAP: 9; MT1-MMP txn act: 0.9; RORA act: 120*

Results for CCN(Cc1ccccc1)S(=O)(=O)c1nc2nc(C)c(C)c(C)n2n1 ?
SF1 activator: 8; TNAP act mid DEA: 1.2; E coli RNAP: 12; MT1-MMP txn act: 1.3; RORA act: -15

What do the screens show for `CCCn1c(-c2cccs2)nc2nc3ccccc3nc21`?
MT1-MMP txn act: 1.1

How did COc1ccc(C(=O)NCCn2ccc3ccccc32)cc1 do in these assays?
SF1 activator: 58*; TNAP act mid DEA: 0.9; E coli RNAP: 11; MT1-MMP txn act: 1.1; RORA act: 57*

How did CCC1=C2CC[C@H]3C(=O)N(c4ccccc4)C(=O)[C@H]3[C@H]2[C@@]2(Cc3ccccc3)C(=NCc3ccccc3)OC(=O)N2C1=O do in these assays?
MT1-MMP txn act: 1.1

Results for Cn1cccc1C(=O)OCc1cc(Cl)cc2c1OCOC2 ?
SF1 activator: 60*; TNAP act mid DEA: 0.9; E coli RNAP: -1; MT1-MMP txn act: 1.5; RORA act: 24

How did CNc1oc(-c2ccc(OCc3ccccc3)cc2)nc1C#N do in these assays?
SF1 activator: 58*; TNAP act mid DEA: 0.9; E coli RNAP: 5; MT1-MMP txn act: 1.1; RORA act: 27

What do the screens show for `COc1cc2cc(CN(Cc3nnnn3Cc3ccccc3)CC3CCCO3)c(=O)[nH]c2cc1OC` (stereo unspecified)?
SF1 activator: 0; TNAP act mid DEA: 1; E coli RNAP: -1; MT1-MMP txn act: 1; RORA act: -20

What do the screens show for `CCN(Cc1ccccc1)C(=O)Cn1c(=O)n(CC(=O)NCc2ccco2)c(=O)c2sccc21`?
SF1 activator: 7; TNAP act mid DEA: 0.9; E coli RNAP: -2; MT1-MMP txn act: 1.2; RORA act: 22

Results for O=C(Nc1nnc(Cc2ccccc2)s1)c1ccco1 ?
MT1-MMP txn act: 1.6

How did O=C(Cc1ccccc1)Nc1ccc(CN2CCOCC2)cc1 do in these assays?
SF1 activator: 41; TNAP act mid DEA: 0.9; E coli RNAP: 3; MT1-MMP txn act: 1.2; RORA act: 56*

How did C/C(N)=C(/C#N)C(=O)CSc1ccc2c(c1)OCCO2 do in these assays?
SF1 activator: 58*; TNAP act mid DEA: 0.9; E coli RNAP: 7; MT1-MMP txn act: 1.2; RORA act: -2

Results for CCOc1nnnc2c1sc1nc(N3CCOCC3)c3c(c12)CC(C)(C)OC3 ?
SF1 activator: -5; TNAP act mid DEA: 0.9; E coli RNAP: -17; MT1-MMP txn act: 1; RORA act: -13

Results for O=C(Nc1c(C(=O)Nc2cccc(F)c2)oc2ccccc12)c1ccc2c(c1)OCO2 ?
SF1 activator: 10; TNAP act mid DEA: 0.8; E coli RNAP: -1; MT1-MMP txn act: 1.1; RORA act: -8

How did COc1ccc(-c2cc(-c3ccc(OC)c(OC)c3)n[nH]2)c(O)c1 do in these assays?
MT1-MMP txn act: 2*

How did O=C1c2ccccc2C(=O)N1n1c(=O)[nH]c2ccccc2c1=O do in these assays?
SF1 activator: -1; TNAP act mid DEA: 0.9; E coli RNAP: 3; MT1-MMP txn act: 1; RORA act: 1

How did c1ccc(-c2noc(C3CCCCC3)n2)nc1 do in these assays?
SF1 activator: 56*; TNAP act mid DEA: 0.9; E coli RNAP: -1; MT1-MMP txn act: 1.1; RORA act: 61*

How did COC(=O)C1=C(O)/C(=C\c2ccc(O)c(OC)c2)N=C1C do in these assays?
MT1-MMP txn act: 1.2

How did CC(=O)N1CCc2c(sc(NC(=O)c3ccc4c(c3)OCCO4)c2C#N)C1 do in these assays?
SF1 activator: 77*; TNAP act mid DEA: 0.9; E coli RNAP: 9; MT1-MMP txn act: 1.1; RORA act: 49*

Results for Cn1c(=O)c2nc(Cl)n(Cc3ccc(Cl)cc3Cl)c2n(C)c1=O ?
SF1 activator: -4; TNAP act mid DEA: 0.9; E coli RNAP: 10; MT1-MMP txn act: 1.1; RORA act: -2

What do the screens show for `Cc1cc(NC(=O)c2ccc3c(c2)OCO3)no1`?
SF1 activator: 60*; TNAP act mid DEA: 0.9; E coli RNAP: 4; MT1-MMP txn act: 1; RORA act: 30

Results for CCCn1c(C)cc(C(=O)COc2ncnc3sccc23)c1C ?
SF1 activator: 53*; TNAP act mid DEA: 0.8; E coli RNAP: 1; MT1-MMP txn act: 1; RORA act: 7

What do the screens show for `O=C(CCC(=O)N1CCCC1)Nc1nnc(C2CCCCC2)s1`?
SF1 activator: -5; TNAP act mid DEA: 0.8; MT1-MMP txn act: 1.1; RORA act: 21

Results for c1ccc(OCCCc2nc(-c3ccncc3)no2)cc1 ?
SF1 activator: -4; TNAP act mid DEA: 0.9; E coli RNAP: -2; MT1-MMP txn act: 1; RORA act: -12

Results for COc1ccc(CC(=O)N2CCN(c3ccccn3)CC2)cc1OC ?
SF1 activator: 6; TNAP act mid DEA: 1; E coli RNAP: 4; MT1-MMP txn act: 1.1; RORA act: 0

How did O=C(Nc1ccc2c(c1)OCO2)c1ccncc1 do in these assays?
SF1 activator: 0; TNAP act mid DEA: 0.9; E coli RNAP: 10; MT1-MMP txn act: 1.4; RORA act: 6

Results for O=C(Nc1nc2ccccc2n1CCN1CCCC1)c1ccc(Cl)cc1 ?
SF1 activator: 55*; TNAP act mid DEA: 1; E coli RNAP: 4; MT1-MMP txn act: 1.5; RORA act: 99*

How did COc1c(C)cccc1C(=O)Nc1ccc(N2CCOCC2)c(Cl)c1 do in these assays?
MT1-MMP txn act: 2.2*

What do the screens show for `CCOC(=O)c1ccc(NS(=O)(=O)N2CCCCCC2)cc1`?
SF1 activator: 24; TNAP act mid DEA: 1; E coli RNAP: 11; MT1-MMP txn act: 1.3; RORA act: 49*

Results for COc1ccc(-c2cc(-c3cc(F)ccc3O)[nH]n2)cc1OC ?
SF1 activator: 36; TNAP act mid DEA: 1.1; E coli RNAP: -3; MT1-MMP txn act: 2.3*; RORA act: 4

How did CCCC(=O)Nc1ccc(NC(=O)c2ccccn2)cn1 do in these assays?
SF1 activator: 27; TNAP act mid DEA: 1; E coli RNAP: 3; MT1-MMP txn act: 0.9; RORA act: 89*

Results for O=C(NCc1cccnc1)C1CCCN(Cc2cnn(-c3ccccc3)c2-n2cccc2)C1 (stereo unspecified) ?
MT1-MMP txn act: 0.9

Results for Cc1nc2nc(-c3cccs3)cn2nc1C ?
SF1 activator: 23; TNAP act mid DEA: 1; E coli RNAP: -5; MT1-MMP txn act: 1.4; RORA act: 53*

What do the screens show for `COc1ccc(-n2c(=O)c3c4c(sc3n3c(C)nnc23)CCCC4)cc1`?
SF1 activator: -22; TNAP act mid DEA: 0.9; E coli RNAP: 5; MT1-MMP txn act: 1.2; RORA act: -5
